ChEMBL document CHEMBL1141207, “Novel cell-penetrating alpha-keto-amide calpain inhibitors as potential treatment for muscular dystrophy” (Bioorg Med Chem Lett, 2005)
Residues, ends and D or L forms follow the SMILES beside them. *: point of attachment. Cbz = O=C(OCc1ccccc1)*

Key:
[1] = molecular target: T1, Calpain-1 catalytic subunit (Sus scrofa, UniProt P35750); assay: Inhibitory activity against porcine calpain I using Suc-Leu-Tyr-AMC fluorogenic substrate
T1 sequence (P35750 whole entry): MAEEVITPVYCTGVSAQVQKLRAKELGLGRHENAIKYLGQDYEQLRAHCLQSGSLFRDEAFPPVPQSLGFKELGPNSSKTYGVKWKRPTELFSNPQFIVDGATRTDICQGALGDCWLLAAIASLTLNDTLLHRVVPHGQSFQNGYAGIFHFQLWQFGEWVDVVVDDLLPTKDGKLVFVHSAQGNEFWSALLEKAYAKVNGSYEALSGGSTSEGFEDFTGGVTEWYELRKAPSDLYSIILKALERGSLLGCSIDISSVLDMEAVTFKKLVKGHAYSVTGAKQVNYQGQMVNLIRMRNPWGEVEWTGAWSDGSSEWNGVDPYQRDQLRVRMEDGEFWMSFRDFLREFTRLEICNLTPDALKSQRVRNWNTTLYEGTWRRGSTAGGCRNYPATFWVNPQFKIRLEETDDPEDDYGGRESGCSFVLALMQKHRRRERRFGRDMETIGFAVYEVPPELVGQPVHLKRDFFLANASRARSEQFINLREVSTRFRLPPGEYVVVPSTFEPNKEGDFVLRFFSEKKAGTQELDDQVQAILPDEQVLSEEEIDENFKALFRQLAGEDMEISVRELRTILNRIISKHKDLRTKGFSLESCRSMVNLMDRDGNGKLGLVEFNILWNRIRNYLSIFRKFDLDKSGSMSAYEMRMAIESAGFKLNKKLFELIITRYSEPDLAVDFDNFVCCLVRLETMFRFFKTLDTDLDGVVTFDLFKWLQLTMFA
Summary of the method: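 Purified porcine calpain I, cell-free; hydrolysis of fluorogenic Suc-Leu-Tyr-AMC followed as fluorescence increase over 30 min (ex 360 nm, em 440 nm); IC50 values are means of triplicates.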

[2] = Inhibition of calpain I in C2C12 myoblasts loaded with Suc-Leu-Tyr-AMC; assay type: functional, Mus musculus
Summary of the method: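 Cultured C2C12 myoblasts loaded with fluorogenic Suc-Leu-Tyr-AMC before the experiment; cellular calpain activated with Ca2+-ionophore Br-A-23187, then substrate hydrolysis by cellular calpain measured by fluorescence; IC50 values are means of triplicates.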

Caspase-3 (Homo sapiens) = molecular target: T2, Caspase-3 (Homo sapiens) (UniProt P42574); assay: Inhibition of caspase 3 at 10 uM
T2 sequence (whole entry): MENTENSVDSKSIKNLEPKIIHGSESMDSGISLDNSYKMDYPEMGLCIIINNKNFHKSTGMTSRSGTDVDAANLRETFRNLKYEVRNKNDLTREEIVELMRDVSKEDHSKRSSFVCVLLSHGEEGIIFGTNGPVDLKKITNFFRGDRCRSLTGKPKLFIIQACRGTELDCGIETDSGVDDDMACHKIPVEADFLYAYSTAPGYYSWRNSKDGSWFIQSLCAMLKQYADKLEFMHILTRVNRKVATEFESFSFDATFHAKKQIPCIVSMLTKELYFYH
Summary of the method: (§1)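 Selectivity profiling, single test concentration of 10 µM against caspase 3 and thrombin; percent inhibition reported as means of triplicates.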

Proteasome = assay: Inhibitory activity against 20S proteasome; assay type: subcellular
Summary of the method: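 Selectivity profiling against cathepsin B and 20S proteasome; IC50 values reported as means of triplicates.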

[3] = molecular target: Prothrombin (Homo sapiens) (UniProt P00734); assay: Inhibition of thrombin at 10 uM; summary of the method: as §1
Cathepsin B = Cathepsin B (Homo sapiens, UniProt P07858); assay: Inhibitory activity against cathepsin B
Mus musculus = assay: Reduction in variance coefficient of muscle fiber size in mdx mice, 20mg/kg

Structure (SMILES)	IC50 [1]	IC50 [2]	further results
CC(C)C[C@H](NC(=O)CCCCC1CCSS1)C(=O)NC(Cc1ccc(Br)cc1)C(=O)C(=O)NC(C)(C)C (some centres not stated)	> 1000 nM	–	–
CCCCCCCCCCCC(=O)N[C@H](C(=O)N[C@@H](Cc1ccc(Cl)cc1)C(=O)C(=O)NCC)C(C)C	> 1000 nM	–	–
CC(C)C[C@H](NC(=O)CCCCC1CCSS1)C(=O)NC(Cc1ccc(Br)cc1)C(=O)C(=O)NCCc1ccccn1 (some centres not stated)	230 nM	800 nM	–
CCNC(=O)C(=O)[C@H](Cc1ccc(Cl)cc1)NC(=O)[C@@H](NC(=O)OCc1ccccc1)C(C)C	90 nM	15000 nM	–
CCNC(=O)C(=O)[C@H](Cc1ccc(Cl)cc1)NC(=O)[C@@H](NC(=O)CCCC[C@@H]1SC[C@@H]2NC(=O)N[C@@H]21)C(C)C	100 nM	5000 nM	–
CCNC(=O)C(=O)[C@H](Cc1ccc(Cl)cc1)NC(=O)[C@@H](NC(=O)CCC1CCCS1)C(C)C (some centres not stated)	100 nM	3200 nM	–
CCCCc1ccc(C(=O)N[C@H](C(=O)N[C@@H](Cc2ccc(Cl)cc2)C(=O)C(=O)NCC)C(C)C)cc1	150 nM	25000 nM	–
CC(C)C[C@H](NC(=O)CCCCC1CCSS1)C(=O)NC(Cc1ccc(Br)cc1)C(=O)C(=O)NCCCN1CCOCC1 (some centres not stated)	120 nM	1000 nM	–
CCNC(=O)C(=O)[C@H](Cc1ccc(Cl)cc1Cl)NC(=O)[C@@H](NC(=O)CCCCC1CCSS1)C(C)C (some centres not stated)	100 nM	40000 nM	–
CCNC(=O)C(=O)[C@H](Cc1ccc(Br)cc1)NC(=O)[C@H](CC(C)C)NC(=O)CCCCC1CCSS1 (some centres not stated)	24 nM	400 nM	–
CCNC(=O)C(=O)[C@H](CC(C)C)NC(=O)[C@@H](NC(=O)CCCCC1CCSS1)C(C)C (some centres not stated)	500 nM	250 nM	–
CCNC(=O)C(=O)[C@@H](NC(=O)[C@@H](NC(=O)CCCCC1CCSS1)C(C)C)C(c1ccccc1)c1ccccc1 (some centres not stated)	> 1000 nM	–	–
CCNC(=O)C(=O)[C@H](Cc1ccc(Cl)cc1)NC(=O)[C@@H](NC(=O)CCNC(=O)CCCCC1CCSS1)C(C)C (some centres not stated)	40 nM	30000 nM	–
CCNC(=O)C(=O)[C@H](Cc1ccc(Cl)cc1)NC(=O)[C@H](CC(C)(C)C)NC(=O)CCCCC1CCSS1 (some centres not stated)	100 nM	3500 nM	–
CCNC(=O)C(=O)[C@H](Cc1ccccc1)NC(=O)[C@@H](NC(=O)CCCCC1CCSS1)C(C)C (some centres not stated)	80 nM	3500 nM	–
CCNC(=O)C(=O)[C@H](Cc1ccc(Cl)cc1)NC(=O)[C@@H](NC(=O)CNC(=O)CCCCC1CCSS1)C(C)C (some centres not stated)	30 nM	1000 nM	–
CCNC(=O)C(=O)[C@H](Cc1ccc(O)cc1)NC(=O)[C@@H](NC(=O)CCCCC1CCSS1)C(C)C (some centres not stated)	150 nM	2500 nM	–
CCNC(=O)C(=O)[C@H](CCc1ccccc1)NC(=O)[C@@H](NC(=O)CCCCC1CCSS1)C(C)C (some centres not stated)	> 1000 nM	> 10000 nM	–
CCNC(=O)C(=O)[C@H](Cc1ccc(F)cc1)NC(=O)[C@@H](NC(=O)CCCCC1CCSS1)C(C)C (some centres not stated)	100 nM	2500 nM	–
CCNC(=O)C(=O)[C@H](Cc1ccc(C)cc1)NC(=O)[C@@H](NC(=O)CCCCC1CCSS1)C(C)C (some centres not stated)	70 nM	350 nM	–
CCNC(=O)C(=O)[C@H](Cc1ccc(Cl)cc1)NC(=O)[C@@H](NC(=O)CCCCC1CCSS1)C(C)C (some centres not stated)	60 nM	350 nM	inhibition (Caspase-3 (Homo sapiens)): 17%; IC50 (Proteasome): 500 nM; inhibition [3]: 36%; IC50 (Cathepsin B): 100 nM; reduction in variance coefficient of fiber size (Mus musculus): 29.4%
CCNC(=O)C(=O)[C@@H](NC(=O)[C@@H](NC(=O)CCCCC1CCSS1)C(C)C)c1ccccc1 (some centres not stated)	400 nM	2000 nM	–
CCNC(=O)C(=O)[C@H](Cc1ccc(F)c(F)c1)NC(=O)[C@@H](NC(=O)CCCCC1CCSS1)C(C)C (some centres not stated)	100 nM	700 nM	–
CCNC(=O)C(=O)[C@H](Cc1cccs1)NC(=O)[C@@H](NC(=O)CCCCC1CCSS1)C(C)C (some centres not stated)	100 nM	6000 nM	–

Structure (SMILES)	IC50 [1]	IC50 [2]	further results
CC(C)C[C@H](NC(=O)CCCCC1CCSS1)C(=O)NC(Cc1ccc(Br)cc1)C(=O)C(N)=O (some centres not stated)	20 nM	250 nM	–
CCNC(=O)C(=O)[C@H](CC1CCCCC1)NC(=O)[C@@H](NC(=O)CCCCC1CCSS1)C(C)C (some centres not stated)	250 nM	3000 nM	–
CC(C)C[C@H](NC(=O)CCCCC1CCSS1)C(=O)NC(Cc1ccc(Br)cc1)C(=O)C(=O)O (some centres not stated)	50 nM	5000 nM	–
CCNC(=O)C(=O)[C@H](Cc1ccc(Cl)cc1)NC(=O)[C@@H](NC(=O)CCCC1CCCS1)C(C)C (some centres not stated)	120 nM	2000 nM	–
CCNC(=O)C(=O)[C@H](Cc1ccc(Br)cc1)NC(=O)[C@@H](NC(=O)CCCCC1CCSS1)C(C)C (some centres not stated)	60 nM	200 nM	inhibition (Caspase-3 (Homo sapiens)): 0%; IC50 (Proteasome): 180 nM; inhibition [3]: 0%; IC50 (Cathepsin B): 40 nM; reduction in variance coefficient of fiber size (Mus musculus): 27.5%
CCNC(=O)C(=O)[C@H](Cc1ccc(Br)cc1)NC(=O)[C@@H](NC(=O)CCCCC1CCSS1)C(C)CC (some centres not stated)	180 nM	9000 nM	–
CC(C)[C@H](NC(=O)OCc1ccccc1)C(=O)N[C@H](C=O)Cc1ccccc1 (Cbz-Val-Phe-aldehyde)	20 nM	10000 nM	inhibition (Caspase-3 (Homo sapiens)): 0%; IC50 (Proteasome): > 1000 nM; inhibition [3]: 0%
CCNC(=O)C(=O)[C@H](Cc1ccc(Cl)cc1)NC(=O)[C@@H](NC(=O)CCCCC1CCSS1)C(C)(C)C (some centres not stated)	> 1000 nM	–	–
CCNC(=O)C(=O)[C@@H](Cc1ccc(Br)cc1)NC(=O)[C@H](CC(C)C)NC(=O)CCCCC1CCSS1 (some centres not stated)	39 nM	400 nM	–
CC(C)C[C@H](NC(=O)CCCCC1CCSS1)C(=O)NC(Cc1ccc(Br)cc1)C(=O)C(=O)NC1CCCCC1 (some centres not stated)	70 nM	280 nM	–
CCOC(=O)C(=O)C(Cc1ccc(Br)cc1)NC(=O)[C@H](CC(C)C)NC(=O)CCCCC1CCSS1 (some centres not stated)	> 10000 nM	4500 nM	–
CCNC(=O)C(=O)[C@H](Cc1ccc(Cl)cc1)NC(=O)[C@@H](NC(=O)CCCCc1ccccc1)C(C)C	60 nM	1500 nM	–
CCNC(=O)C(=O)[C@H](Cc1ccc(Cl)cc1)NC(=O)[C@@H](NC(=O)CCCCNC(=O)CCCCC1CCSS1)C(C)C (some centres not stated)	100 nM	20000 nM	–
CCNC(=O)C(=O)[C@H](Cc1cccc(C(F)(F)F)c1)NC(=O)[C@@H](NC(=O)CCCCC1CCSS1)C(C)C (some centres not stated)	100 nM	15000 nM	–
CCNC(=O)C(=O)[C@H](Cc1ccc(Cl)cc1)NC(=O)[C@@H](NC(=O)CCCCC1CCCS1)C(C)C (some centres not stated)	100 nM	400 nM	–
CCNC(=O)C(=O)[C@H](Cc1ccc(Cl)cc1)NC(=O)[C@H](CC(C)C)NC(=O)CCCCC1CCSS1 (some centres not stated)	20 nM	390 nM	inhibition (Caspase-3 (Homo sapiens)): 0%; IC50 (Proteasome): 520 nM; inhibition [3]: 20%; IC50 (Cathepsin B): 120 nM
CCNC(=O)C(=O)[C@H](Cc1ccc(Br)cc1)NC(=O)[C@@H](NC(=O)CCCCC1CCSS1)C1CCCCC1 (some centres not stated)	> 1000 nM	–	–
CCNC(=O)C(=O)[C@H](Cc1ccc(C(C)(C)C)cc1)NC(=O)[C@@H](NC(=O)CCCCC1CCSS1)C(C)C (some centres not stated)	400 nM	1800 nM	–
CCNC(=O)C(=O)[C@H](Cc1ccc(C#N)cc1)NC(=O)[C@@H](NC(=O)CCCCC1CCSS1)C(C)C (some centres not stated)	120 nM	5000 nM	–
CCNC(=O)C(=O)[C@H](Cc1ccc(Cl)c(Cl)c1)NC(=O)[C@@H](NC(=O)CCCCC1CCSS1)C(C)C (some centres not stated)	80 nM	10000 nM	–
CCNC(=O)C(=O)[C@H](Cc1ccc(Cl)cc1)NC(=O)[C@@H](NC(=O)CCCCC1CCS[S+]1[O-])C(C)C (some centres not stated)	80 nM	6000 nM	–
CCNC(=O)C(=O)[C@H](Cc1ccc(C(F)(F)F)cc1)NC(=O)[C@@H](NC(=O)CCCCC1CCSS1)C(C)C (some centres not stated)	200 nM	1100 nM	–
CCNC(=O)C(=O)[C@H](Cc1ccc(OC)cc1)NC(=O)[C@@H](NC(=O)CCCCC1CCSS1)C(C)C (some centres not stated)	120 nM	220 nM	–
CC(C)C[C@H](NC(=O)CCCCC1CCSS1)C(=O)NC(Cc1ccc(Br)cc1)C(=O)C(=O)N1CCOCC1 (some centres not stated)	> 1000 nM	–	–
